Measured values reported in ChEMBL document CHEMBL1138320, “Discovery of potent & selective inhibitors of activated thrombin-activatable fibrinolysis inhibitor for the treatment of thrombosis” (J Med Chem, 2007).

Assays:
[1] = biological target: T1, Carboxypeptidase B2 (Homo sapiens, UniProt Q96IY4); test: Inhibition of human TAFIa
T1 sequence (Q96IY4 whole entry): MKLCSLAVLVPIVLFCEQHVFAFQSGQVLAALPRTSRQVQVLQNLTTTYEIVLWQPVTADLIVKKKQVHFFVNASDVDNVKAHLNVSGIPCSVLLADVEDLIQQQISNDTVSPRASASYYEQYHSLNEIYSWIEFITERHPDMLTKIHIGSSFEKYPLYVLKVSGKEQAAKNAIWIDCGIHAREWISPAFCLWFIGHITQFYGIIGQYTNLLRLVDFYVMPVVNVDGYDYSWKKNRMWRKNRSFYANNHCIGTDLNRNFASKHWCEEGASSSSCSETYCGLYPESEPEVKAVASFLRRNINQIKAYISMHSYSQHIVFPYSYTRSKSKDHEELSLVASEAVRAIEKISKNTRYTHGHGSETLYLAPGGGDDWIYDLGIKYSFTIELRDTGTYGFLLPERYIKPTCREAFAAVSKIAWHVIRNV

[2] = biological target: T2, Carboxypeptidase B (Sus scrofa, UniProt P09955); test: Inhibition of porcine pancreatic carboxypeptidase B
T2 sequence (P09955 whole entry): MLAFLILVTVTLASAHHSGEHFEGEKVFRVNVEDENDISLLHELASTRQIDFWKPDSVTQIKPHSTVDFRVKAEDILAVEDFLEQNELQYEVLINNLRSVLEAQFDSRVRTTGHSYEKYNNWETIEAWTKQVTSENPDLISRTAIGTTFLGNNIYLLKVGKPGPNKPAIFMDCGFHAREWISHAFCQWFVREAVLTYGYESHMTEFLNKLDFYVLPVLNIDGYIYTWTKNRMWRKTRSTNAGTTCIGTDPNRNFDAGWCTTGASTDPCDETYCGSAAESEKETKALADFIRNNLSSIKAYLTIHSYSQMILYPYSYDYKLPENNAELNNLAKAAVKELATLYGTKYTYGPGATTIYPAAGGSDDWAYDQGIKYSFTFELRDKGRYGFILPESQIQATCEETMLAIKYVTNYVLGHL

[3] = biological target: T3, Carboxypeptidase N catalytic chain (Homo sapiens, UniProt P15169); test: Inhibition of human plasma carboxypeptidase N; type: cell-free
T3 sequence (P15169 whole entry): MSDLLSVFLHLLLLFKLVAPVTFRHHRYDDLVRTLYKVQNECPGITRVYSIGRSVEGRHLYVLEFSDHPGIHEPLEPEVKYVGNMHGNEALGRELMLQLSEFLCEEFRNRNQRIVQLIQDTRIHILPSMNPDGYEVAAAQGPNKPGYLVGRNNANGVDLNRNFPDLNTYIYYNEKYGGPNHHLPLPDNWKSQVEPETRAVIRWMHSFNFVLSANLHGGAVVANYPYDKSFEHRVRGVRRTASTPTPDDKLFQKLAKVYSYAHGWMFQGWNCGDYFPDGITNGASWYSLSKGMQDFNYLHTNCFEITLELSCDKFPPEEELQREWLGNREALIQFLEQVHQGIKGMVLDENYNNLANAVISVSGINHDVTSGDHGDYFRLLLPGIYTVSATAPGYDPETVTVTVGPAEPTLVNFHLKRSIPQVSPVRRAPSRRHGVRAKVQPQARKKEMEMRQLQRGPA

[4] = Volume of distribution in dog at 0.6 mg/kg, iv; type: ADME, organism-based, Canis lupus familiaris; design: dose 0.6 mg/kg, route intravenous; conditions: in vivo, read-out: Vdss
Outline: (§1)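 Single iv bolus of 0.6 mg/kg given to a dog. Total plasma clearance, volume of distribution and terminal elimination half-life were derived from the plasma pharmacokinetics.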

[5] = system: Oryctolagus cuniculus; test: Inhibition of thrombus weight in iv dosed anesthetized rabbit at 80 nM relative to control; type: functional
Outline: (§2)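 Anesthetized rabbits given compound by iv infusion to reach projected free plasma levels of about 8, 80 or 800 nM. Thrombus weight (thrombus formation) was compared with vehicle-treated animals. t-PA at 10 µg/kg/min served as comparator. Group sizes were n = 3–6, with vehicle n = 5–13.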

[6] = Hydrophilicity, log D of the compound; type: physicochemical; conditions: octanol/water
[7] = system: Oryctolagus cuniculus; test: Antithrombotic efficacy in anesthetized rabbit assessed as inhibition of thrombus formation at 800 nM relative to control; type: functional; outline: as §2
[8] = Oral bioavailability in human; type: ADME, organism-based; conditions: in vivo
Outline: (§3)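 Human pharmacokinetics after iv and oral dosing. Oral bioavailability and Tmax were determined, including with and without co-administration with food.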

[9] = Renal elimination in dog at 0.6 mg/kg, iv by urinary excretion studies; type: ADME, organism-based, Canis lupus familiaris; design: dose 0.6 mg/kg, route intravenous; conditions: urine, read-out: Activity
Outline: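 Urinary excretion study in a dog after an iv dose. Unchanged drug recovered in the urine was quantified as a percentage of the dose.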

[10] = Tmax in human; type: ADME, organism-based; conditions: in vivo; outline: as §3
[11] = Bioavailability in dog at 1 mg/kg, po; type: ADME, organism-based, Canis lupus familiaris; conditions: in vivo
Outline: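 Oral dosing at 1 mg/kg in dog for pharmacokinetic studies. Oral bioavailability was derived relative to iv dosing.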

[12] = Bioavailability in rat; type: ADME, organism-based; conditions: in vivo
[13] = Terminal elimination in dog at 0.6 mg/kg, iv; type: ADME, organism-based, Canis lupus familiaris; design: dose 0.6 mg/kg, route intravenous; conditions: in vivo; outline: as §1
[14] = Plasma clearance in dog at 0.6 mg/kg, iv; type: ADME, organism-based, Canis lupus familiaris; design: dose 0.6 mg/kg, route intravenous; outline: as §1
[15] = Selectivity for bovine pancreatic carboxypeptidase A over porcine pancreatic carboxypeptidase B

Structure (SMILES)	Ki [1]	further results
CC(C)Cn1cnc(C[C@H](NCCN)C(=O)O)c1	100 nM	–
NCCN[C@@H](Cc1cn(CCc2ccccc2)cn1)C(=O)O	140 nM	–
CCn1cnc(C[C@H](NCCN)C(=O)O)c1	250 nM	–
CCCCCn1cnc(C[C@H](NCCN)C(=O)O)c1	160 nM	–
CC(C)n1cnc(C[C@H](NCCN)C(=O)O)c1	430 nM	–
NC(N)=NCCCC(CS)C(=O)O (racemic)	4 nM	Ki [2]: 0.42 nM; Ki [3]: 2 nM
CCCn1cnc(C[C@H](NCCN)C(=O)O)c1	84 nM	–
NCCN[C@@H](Cc1c[nH]cn1)C(=O)O	–	Ki [3]: > 10000 nM
NCCN[C@@H](Cc1cn(Cc2ccccc2)cn1)C(=O)O	269 nM	–
NCCN[C@@H](Cc1cn(CC2CCC2)cn1)C(=O)O	124 nM	–
O=C(O)C(CS)Cc1ccccc1 (racemic)	–	Selectivity ratio [15]: > 10000

Continued, in another order:

Ki [1]	Structure (SMILES)	further results
> 700 nM	CCCn1cnc(C[C@@H](CCCN)C(=O)O)c1	–
235 nM	Cn1cnc(C[C@H](NCCN)C(=O)O)c1	–
140 nM	NCCCC(Cc1c[nH]cn1)C(=O)O (racemic)	–
70 nM	CCCCn1cnc(C[C@H](NCCN)C(=O)O)c1	–
300 nM	NCCCC(CS)C(=O)O (racemic)	–
46 nM	CCCn1cnc(CC(CCCN)C(=O)O)c1 (racemic)	–
10 nM	CCCn1cnc(C[C@H](CCCN)C(=O)O)c1 [UK-396,082]	Vd [4]: 0.35 L/kg; Inhibition [5]: 37%; logD [6]: -2.8; Inhibition [7]: 36%; bioavailability [8]: 23%; dose excreted [9]: 96%; Tmax [10]: 4 h; bioavailability [11]: 42%; bioavailability [12]: 20%; half-life [13]: 1.4 h; clearance [14]: 3.1 mL/min/kg
17000 nM	NCCN[C@H](Cc1c[nH]cn1)C(=O)O	–
111 nM	NCCN[C@@H](Cc1cn(CCCO)cn1)C(=O)O	–
